≈ marks a conversion by molar mass, not a printed value.
Tests used:
Escherichia coli [1] = test: Minimum inhibitory concentration required for growth inhibition of Escherichia coli 2891
Staphylococcus aureus [2] = test: Minimum inhibitory concentration required for growth inhibition of Staphylococcus aureus 2865
Salmonella typhimurium [3] = test: Minimum inhibitory concentration required for growth inhibition of Salmonella Typhimurium 3860; conditions: Salmonella enterica subsp. enterica serovar Typhimurium
Pseudomonas aeruginosa [4] = test: Minimum inhibitory concentration required for growth inhibition of Pseudomonas aeruginosa 4279
Enterobacter cloacae [5] = test: Minimum inhibitory concentration required for growth inhibition of cloacae 2647
Klebsiella pneumoniae [6] = test: Minimum inhibitory concentration required for growth inhibition of Klebsiella pneumoniae 4005
Enterococcus faecalis [7] = test: Minimum inhibitory concentration required for growth inhibition of Streptococcus faecalis 2864
Serratia marcescens [8] = test: Minimum inhibitory concentration required for growth inhibition of Serratia marcescens 2840
Proteus vulgaris [9] = test: Minimum inhibitory concentration required for growth inhibition of proteus vulgaris 2829
Escherichia coli [10] = test: Minimum inhibitory concentration required for growth inhibition of Escherichia coli DC2 4353
Staphylococcus aureus [11] = test: Minimum inhibitory concentration required for inhibition of D-alanyl-D-alanine ligase from Staphylococcus aureus 2865; type: functional
Outline: (§1)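 Organisms were mostly subcultured from agar into trypticase soy broth, 35 °C for 20 h; Pseudomonas was shaken at 250 rpm. MIC was the lowest concentration giving no visible growth or fewer than five colonies per spot.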

[12] = system: D-alanine--D-alanine ligase (Enterococcus faecalis); test: ATP dependent inhibition of D-alanine--D-alanine ligase after 4 hours at 10 uM concentration
Escherichia coli [13] = test: Minimum inhibitory concentration required for inhibition of D-alanyl-D-alanine ligase from Escherichia coli DC2 4353; type: functional
Outline: as §1

Serratia marcescens [14] = test: Minimum inhibitory concentration required for inhibition of D-alanyl-D-alanine ligase from Serratia marcescens 2840; type: functional
Outline: as §1

Escherichia coli [15] = test: Minimum inhibitory concentration required for inhibition of D-alanyl-D-alanine ligase from Escherichia coli Tem 2+ 4351; type: functional
Outline: as §1

Salmonella typhimurium [16] = test: Minimum inhibitory concentration required for inhibition of D-alanyl-D-alanine ligase from Salmonella Typhimurium 3860; type: functional, Salmonella enterica subsp. enterica serovar Typhimurium; conditions: Salmonella enterica
Outline: as §1

Pseudomonas aeruginosa [17] = test: Minimum inhibitory concentration required for inhibition of D-alanyl-D-alanine ligase from Pseudomonas aeruginosa 4279; type: functional
Outline: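 Inocula were subcultured from agar into trypticase soy broth and grown at 35 °C for 20 h, with the Pseudomonas strain shaken at 250 rpm. MIC was taken as the lowest concentration giving no visible growth or fewer than five colonies per inoculation spot.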

Escherichia coli [18] = test: Minimum inhibitory concentration required for inhibition of D-alanyl-D-alanine ligase from Escherichia coli 2891; type: functional
Outline: as §1

Proteus vulgaris [19] = test: Minimum inhibitory concentration required for inhibition of D-alanyl-D-alanine ligase from proteus vulgaris 2829; type: functional
Outline: as §1

Enterococcus faecalis [20] = test: Minimum inhibitory concentration required for inhibition of D-alanyl-D-alanine ligase from Streptococcus faecalis 2864; type: functional
Outline: as §1

[21] = system: D-alanine--D-alanine ligase (Enterococcus faecalis); test: ATP dependent inhibition of D-alanine--D-alanine ligase after 24 hours at 10 uM concentration
Enterobacter cloacae [22] = test: Minimum inhibitory concentration required for inhibition of D-alanyl-D-alanine ligase from cloacae 2647; type: functional
Outline: as §1

Klebsiella pneumoniae [23] = test: Minimum inhibitory concentration required for inhibition of D-alanyl-D-alanine ligase from Klebsiella pneumoniae 4005; type: functional
Outline: as §1

Klebsiella pneumoniae [24] = test: The inhibition of D-alanyl-D-alanine ligase from Klebsiella pneumoniae 4005 in the presence of F-D-Ala ug/mL; type: functional
Enterococcus faecalis [25] = test: Minimum inhibitory concentration required for inhibition of D-alanyl-D-alanine ligase from Streptococcus faecalis 2864 in the presence of F-D-Ala ug/mL; type: functional
Pseudomonas aeruginosa [26] = test: Minimum inhibitory concentration required for inhibition of D-alanyl-D-alanine ligase from Pseudomonas aeruginosa 4279 in the presence of F-D-Ala ug/mL; type: functional
Escherichia coli [27] = test: Minimum inhibitory concentration required for inhibition of D-alanyl-D-alanine ligase from Escherichia coli Tem 2+ 4351 in the presence of F-D-Ala ug/mL; type: functional

SMILES | MIC (Escherichia coli [1]) [µg/mL] | MIC (Staphylococcus aureus [2]) [µg/mL] | MIC (Salmonella typhimurium [3]) [µg/mL] | MIC (Pseudomonas aeruginosa [4]) [µg/mL] | MIC (Enterobacter cloacae [5]) [µg/mL] | MIC (Klebsiella pneumoniae [6]) [µg/mL] | MIC (Enterococcus faecalis [7]) [µg/mL] | MIC (Serratia marcescens [8]) [µg/mL] | MIC (Proteus vulgaris [9]) [µg/mL] | MIC (Escherichia coli [10]) [µg/mL] | inhibition [12] [%] | MIC (Escherichia coli [15]) [µg/mL] | MIC (Pseudomonas aeruginosa [17]) [µg/mL] | MIC (Enterococcus faecalis [20]) [µg/mL] | inhibition [21] [%] | MIC (Klebsiella pneumoniae [23]) [µg/mL] | other results
CC(N)P(=O)(O)CC(CCCc1ccccc1)C(=O)O (centres undefined) | 128 (≈ 428 µM) | 256 (≈ 855 µM) | 128 (≈ 428 µM) | > 256 | > 256 | 256 (≈ 855 µM) | 256 (≈ 855 µM) | > 256 | > 256 | 128 (≈ 428 µM) |  |  |  |  |  |  | 
CCCCCCCC(CP(=O)(O)[C@@H](C)N)C(=O)O (some centres undefined) |  |  |  |  |  |  |  |  |  |  | 75 | 128 (≈ 458 µM) | > 256 | 64 (≈ 229 µM) | 53 | 64 (≈ 229 µM) | MIC (Staphylococcus aureus [11]): 128 µg/mL (≈ 458 µM); MIC (Escherichia coli [13]): 32 µg/mL (≈ 115 µM); MIC (Serratia marcescens [14]): > 256 µg/mL; MIC (Salmonella typhimurium [16]): 128 µg/mL (≈ 458 µM); MIC (Escherichia coli [18]): 128 µg/mL (≈ 458 µM); MIC (Proteus vulgaris [19]): 128 µg/mL (≈ 458 µM); MIC (Enterobacter cloacae [22]): 256 µg/mL (≈ 917 µM)
CCC(CP(=O)(O)C(C)N)C(=O)O (centres undefined) | 256 (≈ 1220 µM) | > 256 | > 256 |  | 256 (≈ 1220 µM) |  | 2 (≈ 9.56 µM) | > 256 | 128 (≈ 612 µM) | 8 (≈ 38.2 µM) |  |  |  |  |  |  | 
CSC(CP(=O)(O)C(C)N)C(=O)O (centres undefined) |  | > 256 |  | 64 (≈ 282 µM) | 128 (≈ 563 µM) | 128 (≈ 563 µM) | 4 (≈ 17.6 µM) | 256 (≈ 1130 µM) | 4 (≈ 17.6 µM) | 64 (≈ 282 µM) | 96 |  |  |  | 96 |  | 
C[C@@H](CP(=O)(O)[C@@H](C)N)C(=O)O |  |  |  |  |  |  |  |  |  |  |  | 128 (≈ 656 µM) | 128 (≈ 656 µM) | 128 (≈ 656 µM) |  | 128 (≈ 656 µM) | MIC (Klebsiella pneumoniae [24]): 128 µg/mL; MIC (Enterococcus faecalis [25]): 8 µg/mL; MIC (Pseudomonas aeruginosa [26]): 128 µg/mL; MIC (Escherichia coli [27]): 128 µg/mL
